Measured values published in ChEMBL document CHEMBL1944546, “Structure-activity relationships of novel alkylides: 3-O-arylalkyl clarithromycin derivatives with improved antibacterial activities” (2012).
Values after ≈ are worked out from the molar mass of the structure shown.

Experiments:
[1] = system: Staphylococcus haemolyticus; assay: Antibacterial activity against methicillin-resistant, coagulase-negative, constitutive MLS-resistant Staphylococcus haemolyticus PU 19 by broth microdilution method; assay type: functional
How it was run: (§1)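 MIC by broth microdilution following CLSI (2010) recommendations, using clinical isolates identified by 16S rDNA sequencing and labelled by genotype and phenotype. S. aureus ATCC 29213 and S. pneumoniae ATCC 49619 were run as control strains, and azithromycin, clarithromycin and 3-OH-clarithromycin were tested as reference agents.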

Streptococcus pneumoniae [2] = assay: Antibacterial activity against penicillin-, constitutive MLS-resistant Streptococcus pneumoniae PU 11 by broth microdilution method; assay type: functional; how it was run: as §1
Streptococcus pneumoniae [3] = assay: Antibacterial activity against erythromycin-susceptible Streptococcus pneumoniae ATCC 49619 by broth microdilution method; assay type: functional
How it was run: (§2)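 MIC read by broth microdilution following CLSI (2010) guidance. The clinical isolates were identified by 16S rDNA sequencing and labelled by genotype and phenotype. S. aureus ATCC 29213 and S. pneumoniae ATCC 49619 were the control strains. Azithromycin, clarithromycin and 3-OH-clarithromycin were run as reference compounds.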

Staphylococcus aureus [4] = assay: Antibacterial activity against erythromycin-susceptible Staphylococcus aureus ATCC 29213 by broth microdilution method; assay type: functional; how it was run: as §2
Staphylococcus aureus [5] = assay: Antibacterial activity against methicillin-, inducible MLS-resistant Staphylococcus aureus PU 32 by broth microdilution method
Streptococcus pneumoniae [6] = assay: Antibacterial activity against efflux,penicillin-susceptible Streptococcus pneumoniae PU 09 by broth microdilution method; assay type: functional; how it was run: as §2
Streptococcus pneumoniae [7] = assay: Antibacterial activity against penicillin-susceptible, constitutive MLS-resistant Streptococcus pneumoniae PU 27 by broth microdilution method; assay type: functional; how it was run: as §1
Staphylococcus aureus [8] = assay: Antibacterial activity against methicillin-susceptible, inducible MLS-resistant Staphylococcus aureus PU 64 by broth microdilution method; assay type: functional; how it was run: as §1
Staphylococcus aureus [9] = assay: Antibacterial activity against methicillin-, constitutive MLS-resistant […] by broth microdilution method; assay type: functional; how it was run: as §1
[10] = system: Streptococcus dysgalactiae; assay: Antibacterial activity against efflux, erythromycin-resistant Streptococcus dysgalactiae A 1 by broth microdilution method; assay type: functional; how it was run: as §1
[11] = system: Staphylococcus epidermidis; assay: Antibacterial activity against methicillin-resistant, constitutive MLS-resistant Staphylococcus epidermidis E2 by broth microdilution method; assay type: functional; how it was run: as §1
Streptococcus pyogenes [12] = assay: Antibacterial activity against erythromycin-susceptible Streptococcus pyogenes A 3 by broth microdilution method; assay type: functional; how it was run: as §2
Staphylococcus hominis = assay: Antibacterial activity against methicillin-resistant, coagulase-negative, inducible MLS-resistant Staphylococcus hominis E3 by broth microdilution method; assay type: functional; how it was run: as §1
Streptococcus pyogenes [13] = assay: Antibacterial activity against constitutive MLS-resistant Streptococcus pyogenes A 2 by broth microdilution method; assay type: functional; how it was run: as §1
[14] = system: Staphylococcus epidermidis; assay: Antibacterial activity against methicillin-susceptible, inducible MLS-resistant Staphylococcus epidermidis E1 by broth microdilution method; assay type: functional; how it was run: as §1

SMILES: CC[C@H]1OC(=O)[C@H](C)[C@@H](OCC#Cc2cccnc2)[C@H](C)[C@@H](O[C@@H]2O[C@H](C)C[C@H](N(C)C)[C@H]2O)[C@](C)(OC)C[C@@H](C)/C(=N\OCc2ccccc2Cl)[C@H](C)[C@H]2OC(=O)O[C@@]21C
- MIC [1]: 64 µg/mL (≈ 73.5 µM)
- MIC (Streptococcus pneumoniae [2]): 32 µg/mL (≈ 36.8 µM)
- MIC (Streptococcus pneumoniae [3]): 16 µg/mL (≈ 18.4 µM)
- MIC (Staphylococcus aureus [4]): 64 µg/mL (≈ 73.5 µM)
- MIC (Staphylococcus aureus [5]): 64 µg/mL (≈ 73.5 µM)

SMILES: CC[C@H]1OC(=O)[C@H](C)[C@@H](O/C=C\Cc2cncnc2)[C@H](C)[C@@H](O[C@@H]2O[C@H](C)C[C@H](N(C)C)[C@H]2O)[C@](C)(OC)C[C@@H](C)/C(=N\OCc2ccccc2Cl)[C@H](C)[C@H]2OC(=O)O[C@@]21C
- MIC [1]: 64 µg/mL (≈ 73.3 µM)
- MIC (Streptococcus pneumoniae [2]): 32 µg/mL (≈ 36.6 µM)
- MIC (Streptococcus pneumoniae [3]): 0.25 µg/mL (≈ 0.286 µM)
- MIC (Staphylococcus aureus [4]): 8 µg/mL (≈ 9.16 µM)
- MIC (Staphylococcus aureus [5]): 32 µg/mL (≈ 36.6 µM)

SMILES: C=CCO[C@H]1[C@H](C)[C@@H](O[C@@H]2O[C@H](C)C[C@H](N(C)C)[C@H]2O)[C@](C)(OC)C[C@@H](C)/C(=N\O)[C@H](C)[C@@H](O)[C@](C)(O)[C@@H](CC)OC(=O)[C@@H]1C
- MIC (Streptococcus pneumoniae [6]): 32 µg/mL (≈ 49.6 µM)
- MIC [1]: > 256 µg/mL
- MIC (Streptococcus pneumoniae [2]): > 256 µg/mL
- MIC (Streptococcus pneumoniae [3]): 16 µg/mL (≈ 24.8 µM)
- MIC (Staphylococcus aureus [4]): 256 µg/mL (≈ 397 µM)
- MIC (Staphylococcus aureus [5]): 128 µg/mL (≈ 198 µM)
- MIC (Streptococcus pneumoniae [7]): 128 µg/mL (≈ 198 µM)

SMILES: CC[C@H]1OC(=O)[C@H](C)[C@@H](O)[C@H](C)[C@@H](O[C@@H]2O[C@H](C)C[C@H](N(C)C)[C@H]2O)[C@](C)(OC)C[C@@H](C)C(=O)[C@H](C)[C@@H](O)[C@]1(C)O
- MIC (Streptococcus pneumoniae [6]): 128 µg/mL (≈ 217 µM)
- MIC [1]: > 256 µg/mL
- MIC (Streptococcus pneumoniae [2]): > 256 µg/mL
- MIC (Streptococcus pneumoniae [3]): 64 µg/mL (≈ 109 µM)
- MIC (Staphylococcus aureus [4]): > 256 µg/mL
- MIC (Staphylococcus aureus [5]): > 256 µg/mL
- MIC (Streptococcus pneumoniae [7]): 128 µg/mL (≈ 217 µM)

SMILES: CC[C@H]1OC(=O)[C@H](C)[C@@H](OCC#Cc2cncnc2)[C@H](C)[C@@H](O[C@@H]2O[C@H](C)C[C@H](N(C)C)[C@H]2O)[C@](C)(OC)C[C@@H](C)/C(=N\O)[C@H](C)[C@@H](O)[C@]1(C)O
- MIC (Streptococcus pneumoniae [6]): > 256 µg/mL
- MIC (Staphylococcus aureus [8]): > 256 µg/mL
- MIC [1]: > 256 µg/mL
- MIC (Streptococcus pneumoniae [2]): > 256 µg/mL
- MIC (Staphylococcus aureus [9]): > 256 µg/mL
- MIC (Streptococcus pneumoniae [3]): > 256 µg/mL
- MIC [10]: > 256 µg/mL
- MIC [11]: > 256 µg/mL
- MIC (Streptococcus pyogenes [12]): > 256 µg/mL
- MIC (Staphylococcus hominis): > 256 µg/mL
- MIC (Staphylococcus aureus [4]): > 256 µg/mL
- MIC (Staphylococcus aureus [5]): > 256 µg/mL
- MIC (Streptococcus pneumoniae [7]): > 256 µg/mL
- MIC (Streptococcus pyogenes [13]): > 256 µg/mL
- MIC [14]: > 256 µg/mL

SMILES: CC[C@H]1OC(=O)[C@H](C)[C@@H](OCC#Cc2cncnc2)[C@H](C)[C@@H](O[C@@H]2O[C@H](C)C[C@H](N(C)C)[C@H]2O)[C@](C)(OC)C[C@@H](C)/C(=N\OCc2ccccc2Cl)[C@H](C)[C@H]2OC(=O)O[C@@]21C
- MIC [1]: 32 µg/mL (≈ 36.7 µM)
- MIC (Streptococcus pneumoniae [2]): 32 µg/mL (≈ 36.7 µM)
- MIC (Streptococcus pneumoniae [3]): 16 µg/mL (≈ 18.4 µM)
- MIC (Staphylococcus aureus [4]): 32 µg/mL (≈ 36.7 µM)
- MIC (Staphylococcus aureus [5]): 32 µg/mL (≈ 36.7 µM)

SMILES: CC[C@H]1OC(=O)[C@H](C)[C@@H](O/C=C\Cc2cncnc2)[C@H](C)[C@@H](O[C@@H]2O[C@H](C)C[C@H](N(C)C)[C@H]2O)[C@](C)(OC)C[C@@H](C)/C(=N\O)[C@H](C)[C@@H](O)[C@]1(C)O
- MIC (Streptococcus pneumoniae [6]): 0.25 µg/mL (≈ 0.346 µM)
- MIC [1]: > 256 µg/mL
- MIC (Streptococcus pneumoniae [2]): 128 µg/mL (≈ 177 µM)
- MIC (Streptococcus pneumoniae [3]): 0.064 µg/mL (≈ 0.0885 µM)
- MIC (Staphylococcus aureus [4]): 0.064 µg/mL (≈ 0.0885 µM)
- MIC (Staphylococcus aureus [5]): 0.064 µg/mL (≈ 0.0885 µM)
- MIC (Streptococcus pneumoniae [7]): 16 µg/mL (≈ 22.1 µM)

SMILES: CC[C@H]1OC(=O)[C@H](C)[C@@H](OC/C=C/c2cncnc2)[C@H](C)[C@@H](O[C@@H]2O[C@H](C)C[C@H](N(C)C)[C@H]2O)[C@](C)(OC)C[C@@H](C)/C(=N\OCc2ccccc2Cl)[C@H](C)[C@H]2OC(=O)O[C@@]21C
- MIC [1]: 64 µg/mL (≈ 73.3 µM)
- MIC (Streptococcus pneumoniae [2]): 32 µg/mL (≈ 36.6 µM)
- MIC (Streptococcus pneumoniae [3]): 4 µg/mL (≈ 4.58 µM)
- MIC (Staphylococcus aureus [4]): 64 µg/mL (≈ 73.3 µM)
- MIC (Staphylococcus aureus [5]): 64 µg/mL (≈ 73.3 µM)

SMILES: CC[C@H]1OC(=O)[C@H](C)[C@@H](O/C=C\Cc2cncnc2)[C@H](C)[C@@H](O[C@@H]2O[C@H](C)C[C@H](N(C)C)[C@H]2O)[C@](C)(OC)C[C@@H](C)/C(=N\OCc2ccccc2)[C@H](C)[C@@H](O)[C@]1(C)O
- MIC (Streptococcus pneumoniae [6]): 2 µg/mL (≈ 2.46 µM)
- MIC [1]: > 256 µg/mL
- MIC (Streptococcus pneumoniae [2]): 64 µg/mL (≈ 78.7 µM)
- MIC (Streptococcus pneumoniae [3]): 2 µg/mL (≈ 2.46 µM)
- MIC (Staphylococcus aureus [4]): 32 µg/mL (≈ 39.4 µM)
- MIC (Staphylococcus aureus [5]): 4 µg/mL (≈ 4.92 µM)
- MIC (Streptococcus pneumoniae [7]): 32 µg/mL (≈ 39.4 µM)

SMILES: CC[C@H]1OC(=O)[C@H](C)[C@@H](O/C=C\Cc2cncnc2)[C@H](C)[C@@H](O[C@@H]2O[C@H](C)C[C@H](N(C)C)[C@H]2O)[C@](C)(OC)C[C@@H](C)/C(=N\OCc2ccccc2)[C@H](C)[C@H]2OC(=O)O[C@@]21C
- MIC (Streptococcus pneumoniae [6]): 1 µg/mL (≈ 1.19 µM)
- MIC [1]: 64 µg/mL (≈ 76.3 µM)
- MIC (Streptococcus pneumoniae [2]): 32 µg/mL (≈ 38.1 µM)
- MIC (Streptococcus pneumoniae [3]): 0.25 µg/mL (≈ 0.298 µM)
- MIC (Staphylococcus aureus [4]): 2 µg/mL (≈ 2.38 µM)
- MIC (Staphylococcus aureus [5]): 1 µg/mL (≈ 1.19 µM)
- MIC (Streptococcus pneumoniae [7]): 16 µg/mL (≈ 19.1 µM)
